Experimental data: ChEMBL document CHEMBL4304819, “Natural product pectolinarigenin exhibits potent anti-metastatic activity in colorectal carcinoma cells in vitro and in vivo” (2019)
Calls of active or inactive are those of the source. No cut-off for these calls is given here.

Experiments:
CT26 [1] = assay: Induction of apoptosis in mouse CT26 cells assessed as necrotic cells at 20 uM after 48 hrs by Annexin V-FITC/propidium iodide staining-based flow cytometric analysis (reference value: 1.80 %); assay type: functional
Outline: (§1)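 CT26 cells seeded at 1–2 × 10^5 per well in six-well plates for 24 h, then exposed to PEC (0–40 μM) for 24 or 48 h. Cells harvested, washed twice in cold PBS, stained with Annexin V-FITC/PI and read by flow cytometry. Early apoptotic = Annexin V+ only; late apoptotic = Annexin V+/PI+. Mean ± SD of three experiments.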

CT26 [2] = assay: Induction of apoptosis in mouse CT26 cells assessed as early apoptotic cells at 40 uM after 48 hrs by Annexin V-FITC/propidium iodide staining-based flow cytometric analysis (reference value: 2.84 %); assay type: functional; outline: as §1
[3] = molecular target: Signal transducer and activator of transcription 3 (Homo sapiens) (UniProt P40763); assay: Inhibition of STAT3 phosphorylation in human HCT116 cells after 48 hrs by Western blot analysis; assay type: cell-based
Chain of Signal transducer and activator of transcription 3 (Homo sapiens) (P40763 whole entry): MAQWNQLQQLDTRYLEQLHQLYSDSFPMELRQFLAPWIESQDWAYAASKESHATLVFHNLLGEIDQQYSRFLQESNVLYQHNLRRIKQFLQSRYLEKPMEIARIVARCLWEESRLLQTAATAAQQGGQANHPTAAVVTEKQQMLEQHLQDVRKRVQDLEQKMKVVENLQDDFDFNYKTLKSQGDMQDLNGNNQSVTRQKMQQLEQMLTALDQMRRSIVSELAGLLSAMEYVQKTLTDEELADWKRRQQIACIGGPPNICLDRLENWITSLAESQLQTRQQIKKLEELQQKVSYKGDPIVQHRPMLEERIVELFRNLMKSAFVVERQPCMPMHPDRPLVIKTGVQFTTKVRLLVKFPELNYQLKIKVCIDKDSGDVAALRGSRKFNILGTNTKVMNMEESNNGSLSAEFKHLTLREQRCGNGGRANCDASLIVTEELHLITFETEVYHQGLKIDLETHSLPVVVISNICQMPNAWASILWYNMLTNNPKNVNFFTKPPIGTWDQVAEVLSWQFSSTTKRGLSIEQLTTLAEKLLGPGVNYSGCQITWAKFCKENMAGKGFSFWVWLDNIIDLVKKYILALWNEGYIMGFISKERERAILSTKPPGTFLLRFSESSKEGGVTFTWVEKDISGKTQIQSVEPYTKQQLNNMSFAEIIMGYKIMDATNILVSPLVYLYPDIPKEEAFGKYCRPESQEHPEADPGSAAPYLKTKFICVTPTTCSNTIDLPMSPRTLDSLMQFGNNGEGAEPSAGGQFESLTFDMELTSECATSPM
Outline: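 HCT116 cells treated 48 h with PEC at 0, 10, 20 and 40 μM, lysed in RIPA. Equal protein by Lowry, SDS-PAGE, PVDF transfer. Block 1 h at 37 °C, anti-Stat3 and anti-p-Stat3 Tyr705 overnight at 4 °C, secondary 1 h, ECL. β-actin loading control; bands quantified by densitometry.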

CT26 [4] = assay: Induction of apoptosis in mouse CT26 cells assessed as increase in Bax protein expression up to 40 uM after 48 hrs by Western blot analysis; assay type: functional, cell-based
Outline: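 CT26 cells exposed 48 h to PEC at 0, 10, 20 and 40 μM, washed twice in cold PBS, lysed in RIPA. Protein measured by Lowry and equalized, run on SDS-PAGE, blotted to PVDF. Blocked 1 h at 37 °C, primary antibodies (Bax, Bcl-2, pro-caspase-3, cleaved caspase-3) overnight at 4 °C, secondary 1 h, ECL detection, densitometry.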

CT26 [5] = assay: Antitumor activity against mouse CT26 cells allografted in Balb/c mouse assessed as inhibition of Ki-67 positive cells in tumour tissue at 25 to 50 mg/kg, ip administered daily for 14 days starting from 6 days post implantation by immunohistochemical analysis; assay type: functional, organism-based
Outline: (§2)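 Female BALB/c mice (6–8 weeks) injected ip with 5 × 10^5 CT26 cells; from day 6, randomized (eight per group) to ip vehicle, 25 or 50 mg/kg once daily for 14 days. Abdominal circumference and body weight every 3 days; abdominal nodules counted by eye and weighed; spleens assessed; paraffin tumour sections immunostained (Ki-67, MMP-9, p-Stat3) with DAB detection.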

CT26 [6] = assay: Antimetastatic activity against mouse CT26 cells allografted in Balb/c mouse assessed as increase in infiltration of CD8+ T cells in blood at 25 mg/kg, ip administered daily for 14 days starting from 6 days post implantation flow cytometric analysis (reference value: 1.35 %); assay type: functional
CT26 [7] = assay: Antimetastatic activity against mouse CT26 cells allografted in Balb/c mouse assessed as decrease in CD11b-positive/Gr1-positive myeloid cells level in tumour at 25 mg/kg, ip administered daily for 14 days starting from 6 days post implantation flow cytometric analysis (reference value: 10 %); assay type: functional; parameters: scale not given: the % may be the effect or the level left
CT26 [8] = assay: Induction of apoptosis in mouse CT26 cells assessed as viable cells at 40 uM after 48 hrs by Annexin V-FITC/propidium iodide staining-based flow cytometric analysis (reference value: 88.9 %); assay type: functional; conditions: CT26, 48 h, read-out: Activity; outline: as §1
CT26 [9] = assay: Antimetastatic activity against mouse CT26 cells allografted in Balb/c mouse assessed as reduction in weight of tumour nodules weight at 50 mg/kg, ip administered daily for 14 days starting from 6 days post implantation; assay type: functional, organism-based; outline: as §2
CT26 [10] = assay: Induction of apoptosis in mouse CT26 cells assessed as decrease in pro-caspase-3 expression up to 40 uM after 48 hrs by Western blot analysis; assay type: functional, cell-based
Outline: (§3)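 Cells treated 48 h at 0, 10, 20 and 40 μM, washed in cold PBS, lysed in RIPA; protein equalized by Lowry assay, resolved by SDS-PAGE, transferred to PVDF, blocked 1 h at 37 °C, primary antibody overnight at 4 °C, secondary 1 h, ECL detection, densitometry. β-actin loading control.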

HCT-116 [11] = assay: Induction of apoptosis in human HCT116 cells assessed as necrotic cells at 10 uM after 48 hrs by Annexin V-FITC/propidium iodide staining-based flow cytometric analysis (reference value: 8.24 %); assay type: functional
Outline: (§4)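 Cells (1–2 × 10^5 per well) seeded in six-well plates 24 h, treated at 0–40 μM for 24 h or 48 h, harvested, washed twice in cold PBS, stained with Annexin V-FITC/PI and analysed by flow cytometry; early (Annexin V only) and late (Annexin V and PI) apoptotic fractions quantified; three experiments.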

CT26 [12] = assay: Inhibition of colony formation in mouse CT26 cells assessed as reduction in number of colonies up to 40 uM incubated for 24 hrs supplemented with fresh medium containing compound every 3 days for 12 days by crystal violet staining-based microscopic analysis; assay type: functional, cell-based
Outline: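 400–800 cells per well seeded in 6-well plates; after 24 h, PEC (0–40 μM) added. Medium with or without compound replaced every three days for 12 days. Colonies washed in cold PBS, fixed in methanol, stained 15 min with 0.5% crystal violet and counted under a microscope. Mean ± SD of three experiments.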

HCT-116 [13] = assay: Induction of apoptosis in human HCT116 cells assessed increase in Bax/Bcl2 protein ratio up to 40 uM after 48 hrs by Western blot analysis; assay type: functional, cell-based; outline: as §3
HCT-116 [14] = assay: Induction of apoptosis in human HCT116 cells assessed as decrease in Bcl-2 protein expression up to 40 uM after 48 hrs by Western blot analysis; assay type: functional, cell-based; outline: as §3
CT26 [15] = assay: Induction of apoptosis in mouse CT26 cells assessed as late apoptotic cells at 10 uM after 48 hrs by Annexin V-FITC/propidium iodide staining-based flow cytometric analysis (reference value: 6.49 %); assay type: functional; outline: as §1
CT26 [16] = assay: Antimetastatic activity against mouse CT26 cells allografted in ip dosed Balb/c mouse assessed as decrease in CD11b-positive/Gr1-positive myeloid cells level in peripheral blood administered daily for 14 days starting from 6 days post implantation by flow cytometric analysis; assay type: functional, organism-based
HCT-116 [17] = assay: Anticlonogenic activity against human HCT116 cells assessed as reduction in colony formation up to 40 uM incubated for 24 hrs supplemented with fresh medium containing compound every 3 days for 12 days by crystal violet staining-based microscopic analysis; assay type: functional, cell-based
Outline: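 Cells seeded at 400–800 per well in 6-well plates; after 24 h, treated with 0–40 μM in fresh medium (with or without compound) replaced every three days for 12 days. Colonies fixed in methanol, stained with 0.5% crystal violet for 15 min and counted by microscope; reported as surviving colonies, mean ± SD of three experiments.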

HCT-116 [18] = assay: Induction of apoptosis in human HCT116 cells assessed as late apoptotic cells at 10 uM after 48 hrs by Annexin V-FITC/propidium iodide staining-based flow cytometric analysis (reference value: 3.87 %); assay type: functional; outline: as §4

## COc1ccc(-c2cc(=O)c3c(O)c(OC)c(O)cc3o2)cc1 [PECTOLINARIGENIN]
CT26 [1]
  Activity: 1.94%
CT26 [2]
  Activity: 16.2%
[3]
  inhibition: Dose-dependent effect
CT26 [4]
  Activity: Active
CT26 [5]
  inhibition: Active
CT26 [6]
  Activity: 2.59%
CT26 [7]
  Activity: 7.4%
CT26 [8]
  viability at 40 µM: 67.3%
CT26 [9]
  Activity: Active
CT26 [10]
  Activity: Active
HCT-116 [11]
  Activity: 3.98%
CT26 [12]
  inhibition: Active
HCT-116 [13]
  Activity: Active
HCT-116 [14]
  Activity: Active
CT26 [15]
  Activity: 15.5%
CT26 [16]
  Activity: Dose-dependent effect
HCT-116 [17]
  inhibition: Active
HCT-116 [18]
  Activity: 5.81%
